ChEMBL document CHEMBL1149323, “Synthesis and evaluation of dihydropyrroloquinolines that selectively antagonize P-glycoprotein” (J Med Chem, 2004)

Columns and labels:
[1] = Reversal index is the ratio of IC50 in the absence of modulator to that of presence of modulator when combined with cisplatin (uM) in MCF-7 cell line; type: functional, MCF7
Method in brief: (§1)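 Cells treated in triplicate for 48 h with graded cytotoxic drug, with or without modulator. Survival quantified by sulforhodamine B absorbance at 570 nm. IC50 of the cytotoxic drug derived with and without modulator; reversal index = IC50 without modulator / IC50 with modulator.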

[2] = Reversal index is the ratio of IC50 in the absence of modulator to that of presence of modulator when combined with 5-fluorouracil (uM) in P388/ADR cell line; type: functional; method in brief: as §1
[3] = Reversal index is the ratio of IC50 in the absence of modulator to that of presence of modulator when combined with vinblastine (nM) in T24 cell line; type: functional, T-24; method in brief: as §1
[4] = Reversal index is the ratio of IC50 in the absence of modulator to that of presence of modulator when combined with taxol (nM) in T24 cell line; type: functional, T-24; method in brief: as §1
[5] = Reversal index is the ratio of IC50 in the absence of modulator to that of presence of modulator when combined with taxol (nM) in MCF-7/VP cell line; type: functional; method in brief: as §1
[6] = Reversal index is the ratio of IC50 in the absence of modulator to that of presence of modulator when combined with vinblastine (nM) in MCF-7 cell line; type: functional, MCF7; method in brief: as §1
[7] = Reversal index is the ratio of IC50 in the absence of modulator to that of presence of modulator when combined with vincristine (nM) in NCI/ADR cell line; type: functional; method in brief: as §1
[8] = Reversal index is the ratio of IC50 in the absence of modulator to that of presence of modulator when combined with 5-fluorouracil (uM) in MCF-7/VP cell line; type: functional; method in brief: as §1
[9] = Reversal index is the ratio of IC50 in the absence of modulator to that of presence of modulator when combined with taxol (nM) in MCF-7 cell line; type: functional, MCF7; method in brief: as §1
[10] = Reversal index is the ratio of IC50 in the absence of modulator to that of presence of modulator when combined with taxol (nM) in NCI/ADR cell line; type: functional; method in brief: as §1
[11] = Reversal index is the ratio of IC50 in the absence of modulator to that of presence of modulator when combined with cisplatin (uM) in T24 cell line; type: functional, T-24; method in brief: as §1
[12] = Reversal index is the ratio of IC50 in the absence of modulator to that of presence of modulator when combined with vinblastine (nM) in NCI/ADR cell line; type: functional; method in brief: as §1
[13] = Reversal index is the ratio of IC50 in the absence of modulator to that of presence of modulator when combined with doxorubicin (uM) in P388/ADR cell line
[14] = Reversal index is the ratio of IC50 in the absence of modulator to that of presence of modulator when combined with cisplatin (uM) in MCF-7/VP cell line; type: functional; method in brief: as §1
[15] = Reversal index is the ratio of IC50 in the absence of modulator to that of presence of modulator when combined with 5-fluorouracil (uM) in NCI/ADR cell line; type: functional; method in brief: as §1
[16] = Reversal index is the ratio of IC50 in the absence of modulator to that of presence of modulator when combined with vinblastine (nM) in P388/ADR cell line; type: functional; method in brief: as §1
[17] = Reversal index is the ratio of IC50 in the absence of modulator to that of presence of modulator when combined with vincristine (nM) in T24 cell line; type: functional, T-24; method in brief: as §1
[18] = Reversal index is the ratio of IC50 in the absence of modulator to that of presence of modulator when combined with vincristine (nM) in MCF-7/VP cell line; type: functional; method in brief: as §1
[19] = Reversal index is the ratio of IC50 in the absence of modulator to that of presence of modulator when combined with vincristine (nM) in P388/ADR cell line; type: functional; method in brief: as §1
[20] = Reversal index is the ratio of IC50 in the absence of modulator to that of presence of modulator when combined with cisplatin (uM) in P388/ADR cell line; type: functional; method in brief: as §1
[21] = Reversal index is the ratio of IC50 in the absence of modulator to that of presence of modulator when combined with 5-Fluorouracil (uM) in MCF-7 cell line; type: functional, MCF7; method in brief: as §1
[22] = Reversal index is the ratio of IC50 in the absence of modulator to that of presence of modulator when combined with vincristine (nM) in MCF-7 cell line; type: functional, MCF7; method in brief: as §1
[23] = Reversal index is the ratio of IC50 in the absence of modulator to that of presence of modulator when combined with cisplatin (uM) in NCI/ADR cell line; type: functional; method in brief: as §1
[24] = Reversal index is the ratio of IC50 in the absence of modulator to that of presence of modulator when combined with vinblastine (nM) in MCF-7/VP cell line; type: functional; method in brief: as §1
[25] = Reversal index is the ratio of IC50 in the absence of modulator to that of presence of modulator when combined with 5-Fluorouracil (uM) in T24 cell line; type: functional, T-24; method in brief: as §1
[26] = test system: MCF-7 (Homo sapiens); assay: Toxicity against MCF-7 cells
[27] = test system: Mus musculus; assay: In vivo tumor growth inhibition in mice when administered […] at a day 9; type: functional
Method in brief: (§2)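 Balb/c female mice, 6–8 weeks old, with 10^6 JC murine mammary adenocarcinoma cells injected subcutaneously in the right hind quarter. Treatment began once tumors were palpable (day 1), five mice per group. Dosing on days 1, 5 and 9: 100 mg/kg i.p. PGP-4008·HCl with or without 5 mg/kg doxorubicin. Caliper volumes calculated as (L×W²)/2 through day 15; unpaired t-test with Welch correction.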

[28] = test system: Mus musculus; assay: Volume of the first compartment after intraperitoneal administration of 100 mg/kg in mice; details: in vivo, ip
[29] = test system: Mus musculus; assay: In vivo tumor growth inhibition in mice when […] at a day 15; type: functional; method in brief: as §2
[30] = Maximum concentration in plasma was determined after intraperitoneal administration of 100 mg/kg in mice; type: ADME, organism-based; set-up: dose 100 mg/kg, route intraperitoneal; details: mouse, ip
Method in brief: (§3)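 Female Swiss-Webster mice, 6–8 weeks old, given 100 mg/kg PGP-4008·HCl intraperitoneally. Blood taken by intracardiac puncture under anesthesia at 1–240 min, three animals per time point. Samples precipitated with ice-cold acetonitrile with 2-naphthol internal standard, then HPLC read at 254 nm against a standard curve. Two-compartment model fit.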

[31] = test system: Mus musculus; assay: Volume of distribution after intraperitoneal administration of 100 mg/kg in mice; type: ADME, organism-based; set-up: dose 100 mg/kg, route intraperitoneal; details: in vivo, ip; method in brief: as §3
[32] = test system: Mus musculus; assay: In vivo tumor growth inhibition in mice when administered […] at a day 12; type: functional; method in brief: as §2
[33] = test system: Mus musculus; assay: In vivo tumor growth inhibition in mice when administered subcutaneously at a day 5; type: functional; details: in the assay text read “intraperitoneally” for “subcutaneously”; method in brief: as §2
[34] = Compound was evaluated for broad range of antagonistic activity against multi drug resistance-related protein (MRP) value expressed as IC20; type: functional; set-up: unit not given here
[35] = Reversal index is the ratio of IC50 in the absence of modulator to that of presence of modulator when combined with taxol (nM) in P388/ADR cell line
[36] = test system: Mus musculus; assay: AUMC after intraperitoneal administration of 100 mg/kg in mice; type: ADME, organism-based; set-up: dose 100 mg/kg, route intraperitoneal; details: in vivo, ip; method in brief: as §3
[37] = test system: Mus musculus; assay: In vivo tumor growth inhibition in mice when […] at a day 1; type: functional; method in brief: as §2
[38] = Plasma clearance rate after intraperitoneal administration of 100 mg/kg in mice; type: ADME, organism-based; set-up: dose 100 mg/kg, route intraperitoneal; details: mouse, ip, read-out: Clp (converted); method in brief: as §3
[39] = test system: Mus musculus; assay: The second majority of the volume of distribution after intraperitoneal administration of 100 mg/kg in mice; type: ADME, organism-based; set-up: dose 100 mg/kg, route intraperitoneal; details: in vivo, ip; method in brief: as §3
[40] = target: ATP-dependent translocase ABCB1 (Homo sapiens, UniProt P08183); assay: Compound was evaluated for broad range of antagonistic activity against P-glycoprotein (Pgp) value expressed as IC20; type: functional
Sequence of ATP-dependent translocase ABCB1 (P08183 whole entry): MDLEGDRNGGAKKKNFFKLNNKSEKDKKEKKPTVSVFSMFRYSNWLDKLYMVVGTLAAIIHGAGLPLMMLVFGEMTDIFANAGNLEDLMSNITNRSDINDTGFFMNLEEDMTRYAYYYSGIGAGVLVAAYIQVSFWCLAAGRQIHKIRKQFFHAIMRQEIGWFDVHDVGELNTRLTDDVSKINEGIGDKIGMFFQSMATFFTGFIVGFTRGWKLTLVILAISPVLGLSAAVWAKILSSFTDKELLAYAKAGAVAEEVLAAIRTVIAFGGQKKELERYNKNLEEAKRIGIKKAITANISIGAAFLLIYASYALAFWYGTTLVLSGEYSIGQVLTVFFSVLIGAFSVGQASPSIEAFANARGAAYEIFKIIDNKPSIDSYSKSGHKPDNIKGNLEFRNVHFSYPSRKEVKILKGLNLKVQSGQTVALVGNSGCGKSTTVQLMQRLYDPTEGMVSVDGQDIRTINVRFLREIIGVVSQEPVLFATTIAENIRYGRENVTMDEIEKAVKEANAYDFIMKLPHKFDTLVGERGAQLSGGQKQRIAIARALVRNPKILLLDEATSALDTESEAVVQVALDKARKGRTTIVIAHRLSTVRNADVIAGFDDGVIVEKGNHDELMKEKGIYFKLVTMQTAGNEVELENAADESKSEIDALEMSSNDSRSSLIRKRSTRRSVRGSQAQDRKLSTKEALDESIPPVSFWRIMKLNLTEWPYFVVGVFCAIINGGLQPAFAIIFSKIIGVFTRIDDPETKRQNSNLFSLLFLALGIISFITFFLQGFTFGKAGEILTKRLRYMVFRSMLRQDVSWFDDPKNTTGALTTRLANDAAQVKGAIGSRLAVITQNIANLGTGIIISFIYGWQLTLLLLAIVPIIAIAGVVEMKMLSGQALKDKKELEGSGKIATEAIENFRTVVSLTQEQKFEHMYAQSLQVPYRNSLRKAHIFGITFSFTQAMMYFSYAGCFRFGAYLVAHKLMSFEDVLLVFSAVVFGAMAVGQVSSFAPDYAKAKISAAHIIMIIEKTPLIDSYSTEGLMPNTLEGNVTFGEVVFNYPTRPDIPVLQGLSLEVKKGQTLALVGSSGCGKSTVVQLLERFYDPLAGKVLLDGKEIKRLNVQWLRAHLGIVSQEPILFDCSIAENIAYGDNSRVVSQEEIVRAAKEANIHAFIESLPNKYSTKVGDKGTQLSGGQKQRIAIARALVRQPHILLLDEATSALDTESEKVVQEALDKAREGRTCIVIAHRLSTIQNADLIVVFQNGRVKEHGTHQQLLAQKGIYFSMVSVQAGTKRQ

Row | SMILES | RI [2] | RI [3] | RI [4] | RI [5] | RI [6] | RI [7] | RI [9] | RI [10] | RI [11] | RI [12] | RI [13] | RI [14] | RI [15] | RI [16] | RI [17] | RI [18] | RI [19] | RI [20] | RI [22] | RI [23] | also measured
1 | COc1ccc(CCN(C)CCCC(C#N)(c2ccc(OC)c(OC)c2)C(C)C)cc1OC (configuration not stated) | 0.7 | 2.7 | 1.6 | 1.1 | 1.2 | 50 | 1.1 | 106 | 1 | 173 | 1000 | 0.8 | 0.9 | 61 | 3.7 | 15 | 112 | 2 | 4.6 | 1.1 | RI [1]: 1.1; RI [8]: 0.9; RI [21]: 0.9; RI [24]: 2.4; RI [25]: 1.6
2 | O=C(Cc1ccccc1)Nc1c2c(nc3ccccc13)N(Cc1ccccc1)CC2 | 0.7 | 3.8 | 1.2 | 0.8 | 1.8 | 18 | 0.9 | 70 | 1.1 | 35 | 200 | 0.8 | 1 | 63 | 1.5 | 1 | 30 | 1.9 | 0.9 | 1.2 | Toxicity [26]: 13 µM; Tumor volume [27]: 1030 mm**3; V1 [28]: 2.3 mL; Tumor volume [29]: 2000 mm**3; Cmax [30]: 197 µg/mL; Vdss [31]: 43 mL; Tumor volume [32]: 1280 mm**3; Tumor volume [33]: 470 mm**3; Activity [34]: 0.7; RI [35]: 202; AUMC [36]: 9.4 µg·h²/mL; Tumor volume [37]: 380 mm**3; CL/F [38]: 1.34 mL/min; V2 [39]: 40.5 mL; RI [24]: 1.3; RI [25]: 2.6; Activity [40]: 10.7
